Laboratory results published in the EternaBench riboswitch data.

Tested on: MS2 coat protein
Experiment: apparent Kd, MS2 coat protein; higher = weaker binding; RNA-MaP array; FMN 200 µM where present
In short: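 Apparent Kd: the median of filtered binding-curve fits from single clusters. Designs were transcribed on Illumina sequencing-chip clusters by stalled E. coli RNA polymerase and titrated with SNAP-549-labelled MS2 coat protein from 0.7 or 1.5 nM, doubling to 3 µM, in 100 mM Tris-HCl pH 7.5, 80 mM KCl, 4 mM MgCl2, BSA, DTT, yeast tRNA and Tween-20. Each series ran without and then with constant ligand, and green signal was normalised to red-channel RNA signal and control-cluster median Fmax.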

[1] = designed as: OFF switch for flavin mononucleotide, no ligand
[2] = ligand present: flavin mononucleotide, designed as: OFF switch for flavin mononucleotide
[3] = designed as: ON switch for flavin mononucleotide, no ligand
[4] = ligand present: flavin mononucleotide, designed as: ON switch for flavin mononucleotide

GGCAUAAUGUAGGAUAUCGUAUUGGAAACAAUACGAGAAGGGCAAACAUGAGGAUCACCCAUGUUCCUUAAGCC
apparent Kd [1]: 0.0185 µM | apparent Kd [2]: 0.019 µM

GGCCCACAAGGAUAUACAUGAGGAUCACCCAUGUAAAUCUCAGGUAGUAUGUGGGUGUGUAGAAGGUGUUAGCC
apparent Kd [1]: 0.0152 µM | apparent Kd [2]: 0.0144 µM

GGCGAACAGGCUAACAUGAGGAUCACCCAUGUGGACUCAUGCGAGGAUAUCGGGAAGGAGGAUUCCGAGAAGGUGCGGUGAGCC
apparent Kd [3]: 0.788 µM | apparent Kd [4]: 0.304 µM

GGCGACCUAGGAUAUACAUGAGGAUCACCCAUGUUUAUCUAAUAGAUGAAGACGGGUUGUAGAAGGAGGAAAAU
apparent Kd [1]: 0.0156 µM | apparent Kd [2]: 0.0194 µM

GGCGGGCGGGAGGAUAUUCGGGCUGUUUGGCUUGGAGAAGGCUCGACAUGAGGAUCACCCAUGUUUGGGUCGCC
apparent Kd [1]: 0.0162 µM | apparent Kd [2]: 0.027 µM

GGCUAGUCAGGAUAUACGAACAUGUCAAAAGACGUGAAGGGACAUGAGGAUCACCCAUGUAGAAGGGACUAGCC
apparent Kd [1]: 0.0228 µM | apparent Kd [2]: 0.182 µM

GGCUCAUUGACAUUAAUGUGCAGACAGGAUAUCCACCGCGGUUCCUACAUGAGGAUCACCCAUGUGGAGAAGGGUCGCUAAUGG
apparent Kd [1]: 0.0161 µM | apparent Kd [2]: 0.0436 µM

GGCUGCGUUGUGAAGGAUAUCCGCGUCUGGACAUGAGGAUCACCCAUGUAUGCUUGGAUCGUGCCGGAGAAGGUCACGGGUGAUU
apparent Kd [3]: 0.124 µM | apparent Kd [4]: 0.046 µM

GGCUUAAACACAGGAUAUGGCCUUAGAGUGAGGCCAGAAGGGUGAAGUUCUCAUACAUGAGGAUCACCCAUGUCAAGGAGGCUA
apparent Kd [3]: 0.857 µM | apparent Kd [4]: 0.201 µM

GGGCCACAUGAGGAUCACCCAUGUAAACCCGUGCUCAGGGCACAGGAUAUGGGCCUGGAUGAGGCCCAGAAGGGUGGUCUGGCC
apparent Kd [3]: 0.0401 µM | apparent Kd [4]: 0.0163 µM

GGGCCACAUGAGGAUCACCCAUGUAAGGAUAUGCUAGGGAUGGAAAAAAUUUCGCUAGGCAGAAGGUACUAAAG
apparent Kd [1]: 0.032 µM | apparent Kd [2]: 0.0556 µM

GGGCCCGGUGUGAGGAUAUGGGCCCGGAAACGGGCCCAGAAGGCACAUGAGGAUCACCCAUGUAAGCCGGGCCC
apparent Kd [1]: 0.0154 µM | apparent Kd [2]: 0.0157 µM

GGGCCGGUGGAGAAGGAGCGUGCGAAACGCAUGCUAGGAUAUCCACAUGAGGAUCACCCAUGUGGGAAUAUCUGGUUUUCACAG
apparent Kd [1]: 0.00385 µM | apparent Kd [2]: 0.00465 µM

GGGCUCGGAGGAUAUACAUGAGGAUCACCCAUGUAGGGCUCGGGUAUUCUCGGGCUCUGUAGAAGGUCGGGCUC
apparent Kd [1]: 0.0203 µM | apparent Kd [2]: 0.0233 µM

GGGCUGCGACGCAGCCCAACAAAACAUGAGGAUCACCCAUGUCAGGAUAUACCGAUGCAGCAUCUGUAGAAGGGACAGAUCCAA
apparent Kd [1]: 0.0904 µM | apparent Kd [2]: 0.0924 µM

GGGUACAUCGGAGGAUAUCAUCUAAAUACAUGAGGAUCACCCAUGUCGAUGGAGACAUCGGAGAUUGAGAAGGCCGAUGUACCG
apparent Kd [3]: 0.00506 µM | apparent Kd [4]: 0.00523 µM

GGGUACAUCGGAGGAUAUCAUGUAAAUACAUGAGGAUCACCCAUGUCGAUGGAGAAAUCGGAGAUUGAGAAGGCCGAUGUACCG
apparent Kd [3]: 0.0169 µM | apparent Kd [4]: 0.0071 µM

GGGUACAUCGGAGGAUAUCAUGUAAAUACAUGAGGAUCACCCAUGUCGAUGGAGACAUCGGACAUUGAGAAGGCCGAUGUACCG
apparent Kd [3]: 0.0292 µM | apparent Kd [4]: 0.00579 µM

GGGUACAUCGGAGGAUAUCAUGUAAAUACAUGAGGAUCACCCAUGUCGAUGGAGACAUCGGAGAUUGAGAAGGACGAUGUACCG
apparent Kd [3]: 0.32 µM | apparent Kd [4]: 0.014 µM

GGGUACAUCGGAGGAUAUCAUGUAAAUACAUGAGGAUCACCCAUGUCGAUGGAGACAUCUGAGAUUGAGAAGGCCGAUGUACCG
apparent Kd [3]: 0.0194 µM | apparent Kd [4]: 0.00645 µM

GGGUACAUCGGAGGAUAUCAUGUAAAUACAUGAGGAUCACCCAUGUCGAUGGUGACAUCGGAGAUUGAGAAGGCCGAUGUACCG
apparent Kd [3]: 0.245 µM | apparent Kd [4]: 0.00937 µM

GGGUACAUCUGAGGAUAUCAUGUAAAUACAUGAGGAUCACCCAUGUCGAUGGAGACAUCGGAGAUUGAGAAGGCCGAUGUACCG
apparent Kd [3]: 0.263 µM | apparent Kd [4]: 0.014 µM

GGGUACGUUUCGUAGCAGUGUCAUCGAGAAGGCCCUGACAUGAGGAUCACCCAUGUUGUUACAUGGGAGGAUAUCGAUGAUUUU
apparent Kd [3]: 0.0191 µM | apparent Kd [4]: 0.00606 µM

GGGUAGAUCCGAGGAUAUACAAUCCGGAAACGGUACAUGAGGAUCACCCAUGUAGAAGGCGGAUCUACAGGUACUAAAGUACCC
apparent Kd [1]: 0.00632 µM | apparent Kd [2]: 0.00865 µM

GGGUGAGCUCAAGGAUAUCCAAAUCGGUUACAUGAGGAUCACCCAUGUCCGGGCGAAUAAAGGCCGGAGAAGGUGAGGGCCCUC
apparent Kd [3]: 0.0675 µM | apparent Kd [4]: 0.18 µM

GGGUUUGGUGUGAGGAUAUGUUUGGGUAAACCCGGGCAGAAGGCACAUGAGGAUCACCCAUGUAAGCCGGGCCC
apparent Kd [1]: 0.0149 µM | apparent Kd [2]: 0.0147 µM

GGUACCAACACAGGAUAUGCAAUCCUUUGGGUUGCAGAAGGGUGAAACAUGAGGAUCACCCAUGUGGUGCCAGGGCGUGAGCCC
apparent Kd [3]: 1.29 µM | apparent Kd [4]: 0.104 µM

GGUACCAACACAGGAUAUGCUUUCCUUUGGGAAGCAGAAGGGUGAAAACAUGAGGAUCACCCAUGUGGUACCGGGCGUGAGCCC
apparent Kd [3]: 0.534 µM | apparent Kd [4]: 0.039 µM

GGUACCAUCACAGGAUAUGCUAUCCUUUGGGUAGCAGAAGGGUGUAACAUGAGGAUCACCCAUGUGGUGCCAGGGCGUGAGCCC
apparent Kd [3]: 0.496 µM | apparent Kd [4]: 0.0499 µM

GGUACCAUCACAGGAUAUGCUUUCCUUUGGGAAGCAGAAGGGUGUAACAUGAGGAUCACCCAUGUGGUGCCAGGGCGUGGGCCC
apparent Kd [3]: 0.212 µM | apparent Kd [4]: 0.0192 µM

GGUACGCAUGUAGGAUAUCGAGCUCAAAGAGCUCGAGAAGGACAUGAGGAUCACCCAUGUCGUCACAGACAGUGACGGCGUACC
apparent Kd [1]: 0.02 µM | apparent Kd [2]: 0.0387 µM

GGUACUCAAAGAGUACAAGAAAGAACAUGAGGAUCACCCAUGUAGGAUAUGCUACUCAAAGAGUAGCAGAAGGACAUGUGCAGC
apparent Kd [1]: 0.0306 µM | apparent Kd [2]: 0.103 µM

GGUACUCAAAGAGUACCAAGACGAACAUGAGGAUCACCCAUGUAGGAUAUGCUACUCAAAGAGUAGCAGAAGGACAUGUGCCUA
apparent Kd [1]: 0.0171 µM | apparent Kd [2]: 0.107 µM

GGUACUCAAAGAGUACCAAUACGAACAUGAGGAUCACCCAUGUAGGAUAUGCUACUCAAAGAGUAGCAGAAGGACAUGCGCCUA
apparent Kd [1]: 0.0182 µM | apparent Kd [2]: 0.106 µM

GGUACUCAAAGAGUACCAAUAUGAACAUGAGGAUCACCCAUGUAGGAUAUGCUACUCAAAGAGUAGCAGAAGGACAUGUGUCUA
apparent Kd [1]: 0.0167 µM | apparent Kd [2]: 0.0755 µM

GGUACUCAAAGAGUACUGAGUCGAACAUGAGGAUCACCCAUGUAGGAUAUGCGAGUUUUGAAUUUGCAGAAGGACAUUUGCAGC
apparent Kd [1]: 0.00934 µM | apparent Kd [2]: 0.0108 µM

GGUACUCAAAGAGUACUUGGUCGAACAUGAGGAUCACCCAUGUAGGAUAUACAAAGCAAGAAGUAGUAGAAGGACAUGUGCAGC
apparent Kd [1]: 0.0129 µM | apparent Kd [2]: 0.0163 µM

GGUAGGAUCGCAGGAUAUGCUAUCCUUUGGGUAGCAGAAGGGUGAUAACAUGAGGAUCACCCAUGUCCUACCGGGCGUGAGCCC
apparent Kd [3]: 0.0578 µM | apparent Kd [4]: 1.59 µM

GGUCCAACAUGAGGAUAUAGCACCUUAUUGGUGCUAGAAGGCGUGUCGGUAGACAUGAGGAUCACCCAUGUAUUACAUUGGACC
apparent Kd [3]: 0.0932 µM | apparent Kd [4]: 0.0224 µM

GGUCCACAUGAGGAUCACCCAUGUUAGGAUAUCUCGCCCGAGCCCAUAUGGGCCAGGCAGAGAAGGAAUGUGAA
apparent Kd [1]: 0.0237 µM | apparent Kd [2]: 0.0235 µM

GGUCCUCUGGUGAGGAUAUCUACCCAGGCAGCUGGAGAGAAGGCACAUGAGGAUCACCCAUGUAGCAGAAAACC
apparent Kd [1]: 0.00998 µM | apparent Kd [2]: 0.017 µM

GGUCGACAUGAGGAUCACCCAUGUCAGGAUAUCGUCACUGGAGCUGCGGCUCCAGUGACGAGAAGGGAUAUGAU
apparent Kd [1]: 0.0413 µM | apparent Kd [2]: 0.0374 µM

GGUCGCAAGUAAGGAUAUGCCUAGGAAACCUAGGCAGAAGGUACAUGAGGAUCACCCAUGUUAACGCAAAGCGAAUAAGCGACC
apparent Kd [1]: 0.0158 µM | apparent Kd [2]: 0.0215 µM

GGUCGUCAAAUUAACAUGAGGAUCACCCAUGUGAAAACACAUGAGGAUAUGCAUCCUAAUUGGAUGCAGAAGGCAUGGACGACC
apparent Kd [3]: 0.0165 µM | apparent Kd [4]: 0.00621 µM

GGUGCAUAUGAGAAGGCGGUCAUGAAACAUGAUCGAGGAUAUCAUGUAAACAUGAGGAUCACCCAUGUAUGGGAAUAAUGCACC
apparent Kd [3]: 0.238 µM | apparent Kd [4]: 0.016 µM

GGUGCGUUUGUGAGGAUAUGCUGGUCCUUGGUUCGGCAGAAGGCACAUGAGGAUCACCCAUGUGGUGUCGCUCC
apparent Kd [1]: 0.0417 µM | apparent Kd [2]: 0.139 µM

GGUGGACAUGAGGAUCACCCAUGUGAGGAUAUCGGCUAUCUACUCGCUGACGGCUGCUCGAGAAGGCACAUUGU
apparent Kd [1]: 0.0707 µM | apparent Kd [2]: 0.107 µM

GGUGGACAUGAGGAUCACCCAUGUGAGGAUAUCGGCUGGCUAGCGGCUGACGGCUGCUCGAGAAGGCGCAUUGU
apparent Kd [1]: 0.0658 µM | apparent Kd [2]: 0.0849 µM

GGUGGUGUCCGAGGAUAUCGUUAGGCGUUGUUGCGAGAAGGCGGACAUGAGGAUCACCCAUGUUUGAUGAAAGAGGAGGUUGUG
apparent Kd [1]: 0.0985 µM | apparent Kd [2]: 0.123 µM

GGUGUACAUGAGGAUCACCCAUGUCGUACGACAUGAGGAUAUGUACAGACUUCGGUCUGUACAGAAGGCAUGUGUC
apparent Kd [3]: 0.249 µM | apparent Kd [4]: 0.0264 µM

GGUUAUUGCAAGGAUAUGCUUUUUUUUUAUAUUGCAGAAGGUGCAACAUGAGGAUCACCCAUGUUGGAGGGAUU
apparent Kd [1]: 0.0309 µM | apparent Kd [2]: 0.0595 µM

GGUUCCAACACAGGAUAUGCUAUCCUUUGGGUAGCAGAAGGGUGAAAACAUGAGGAUCACCCAUGUGGAACCGGGCGUGAGCCC
apparent Kd [3]: 0.412 µM | apparent Kd [4]: 0.0465 µM

GGUUCUAGAGGAUAUACAAACUGAUCCUCAGAGCGCCGGCCACAUGAGGAUCACCCAUGUAGAAGGUUGGAAUC
apparent Kd [1]: 0.0203 µM | apparent Kd [2]: 0.0116 µM

GGUUGGCGAGGAUAUACAUGAGGAUCACCCAUGUGAGAGAAAAAAGUGAGAACGAAAAGUAGAAGGCGCUGACG
apparent Kd [1]: 0.0435 µM | apparent Kd [2]: 0.176 µM

GGUUGGCGAGGAUAUACAUGAGGAUCACCCAUGUGGUCCUGUGGCAAAAAAAACCUUUGUAGAAGGCGCGGGUC
apparent Kd [1]: 0.354 µM | apparent Kd [2]: 0.285 µM
